High-throughput results (PubChem BioAssay)
This is a sample that favours compounds with a hit; in the whole collection about 1.8% have one here.
CHRM4 agonist = human M4 muscarinic receptor agonists, primary screen, CHO-K1 cells, Fluo-8 calcium fluorescence; Muscarinic acetylcholine receptor M4 (Homo sapiens), P08173; CHO-K1 hM4/Gqi5; vehicle 0%, full acetylcholine response 100%; activation, % at 3 µM; hit rate 0.14% among 360,000; AID 624127, 2012;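 active means activation above the run mean over all test wells plus 3 SD, cut at about 32% in these data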;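 further: peak over basal fluorescence ratio per well then scaled between controls; 0% = DMSO wells and 100% = acetylcholine at EC100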
CHRM4 PAM = human M4 muscarinic receptor positive allosteric modulators, primary screen, CHO-K1 cells, Fluo-8 calcium fluorescence; CHO-K1 hM4/Gqi5, ACh EC20; 0% = ACh EC20, 100% = maximal ACh; activation, % at 3 µM; hit rate 0.4% among 360,000; AID 624126, 2012;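 active means activation above its plate's cutoff, the mean activation of sample wells plus 3 SD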
CHRM5 antagonist = human M5 muscarinic receptor antagonists, primary screen, CHO cells, Fluo-8 calcium fluorescence; inhibition, % at 3 µM; hit rate 0.59% among 360,000; CHO-hM5 cells, ACh EC80; AID 624040, 2012;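 active means inhibition above a per-plate cutoff, the mean of that plate's test compounds plus 3 SD, cut at about 27% in these data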;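 further: 0% = acetylcholine EC80 with DMSO and 100% = DMSO without agonist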
Target sequence (P08912 whole entry, looked up): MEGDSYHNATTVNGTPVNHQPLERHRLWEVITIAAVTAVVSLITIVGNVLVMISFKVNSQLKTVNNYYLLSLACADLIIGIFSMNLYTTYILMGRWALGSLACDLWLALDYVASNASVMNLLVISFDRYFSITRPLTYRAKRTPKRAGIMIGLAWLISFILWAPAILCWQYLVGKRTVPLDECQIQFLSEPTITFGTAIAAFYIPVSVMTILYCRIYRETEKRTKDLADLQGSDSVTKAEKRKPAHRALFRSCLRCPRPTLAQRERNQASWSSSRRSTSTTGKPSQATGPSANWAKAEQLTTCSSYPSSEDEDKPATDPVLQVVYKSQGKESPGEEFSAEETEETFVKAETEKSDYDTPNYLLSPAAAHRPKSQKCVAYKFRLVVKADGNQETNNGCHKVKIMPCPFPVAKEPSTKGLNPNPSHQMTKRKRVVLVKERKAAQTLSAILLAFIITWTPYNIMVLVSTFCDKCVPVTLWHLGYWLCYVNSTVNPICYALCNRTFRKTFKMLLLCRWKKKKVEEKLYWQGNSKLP
M5 ag = human M5 muscarinic receptor agonists, primary screen, CHO-K1 cells, Fluo-8 calcium fluorescence; CHO-K1 hM5 cells; 0% DMSO wells, 100% maximal acetylcholine response; activation, % at 3 µM; Muscarinic acetylcholine receptor M5 (Homo sapiens), P08912; AID 624037, 2012; hit rate 0.19% among 360,000;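 active means activation above the run's mean over test compounds plus 3 SD, cut at about 23% in these data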;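 further: signal is peak over basal fluorescence ratio across the kinetic read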
CHRM5 PAM = human M5 muscarinic receptor positive allosteric modulators, primary screen, CHO-K1 cells, Fluo-8 calcium fluorescence; Muscarinic acetylcholine receptor M5 (Homo sapiens), P08912; CHO-K1 hM5, ACh EC20 PAM; 0% = ACh EC20, 100% = ACh EC100; activation, % at 3 µM; hit rate 0.3% among 360,000; AID 624038, 2012;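 active means activation above the run cutoff, the mean activation of all test compounds plus 3 SD, cut at about 18% in these data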
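Test system: CHO-K1 hM5 cells / Doses: single-point, 3 µM nominal / Times: Post-acetylcholine fluorescence recording 140 s / Technique: Fluo-8 calcium fluorescence / Measure: Max/basal fluorescence ratio as % of EC20–EC100 ACh window / Benchmarks: low control EC20 acetylcholine (0%), high control EC100 acetylcholine (100%) / Replicates: one well per compound, no replicates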
M4 antag = human M4 muscarinic receptor antagonists, primary screen, CHO cells, Fluo-8 calcium fluorescence; CHO-hM4 cells, ACh EC80; Muscarinic acetylcholine receptor M4 (Homo sapiens), P08173; hit rate 0.73% among 360,000; inhibition, % at 3 µM;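 active means inhibition above its plate's cutoff, the mean inhibition of sample wells plus 3 SD, cut at about 27% in these data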;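 further: 0% = acetylcholine EC80 with DMSO and 100% = DMSO without agonist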
The depositor's hits bear a star.

SMILES | CHRM4 agonist | CHRM4 PAM | CHRM5 antagonist | M5 ag | CHRM5 PAM | M4 antag
COC(=O)c1cn(-c2ccccc2)nc1-c1ccc(OC)c(OC)c1 | 5 | 5 | 12 | 6 | 19* | -24
CCCNC(=O)C1(C)CCN(CCOc2ccc(Cl)cc2)C1 (configuration not stated) | 1 | -5 | 5 | -2 | -4 | -1
CCCCNc1c(CC(C)C)nc2nc(C)cc(C)n12 | 0 | 0 | 3 | 1 | -8 | 3
Cc1c(CCOC(=O)c2ccccc2)sc[n+]1CC(=O)c1ccc(Br)cc1 | 1 | -16 | 28* | -6 | -18 | 28*
N#Cc1cccc(NC(=O)COc2ccc(-n3ccnc3)cc2)c1 | 17 | -14 | 40* | 0 | -17 | 26
COc1cc(/C=C2\SC(=O)N(c3ccc(Cl)cc3)C2=O)cc([N+](=O)[O-])c1O | -1 | 3 | 10 | 0 | 2 | 17
COc1ccc(-c2ccc(C(=O)NCc3ccncc3)c3occc23)c(C)c1 | 16 | -7 | 32* | 5 | -18 | 20
COCCNC(=O)C1(C)Cc2c(-c3cccc(C(F)(F)F)c3)ccnc2O1 (configuration not stated) | 1 | 6 | -6 | 1 | -2 | -13
O=C(CN1C(=O)CSC1=O)c1ccccc1 | 1 | 9 | -6 | -3 | 45* | -11
CN(C)c1ccc(C(=O)/C=C/c2cccnc2)cc1 | 1 | 0 | 4 | -1 | -4 | 1
CCC(c1nnnn1-c1ccc2c(c1)OCCO2)N1CCN(C/C=C/c2ccccc2)CC1 (configuration not stated) | 10 | -8 | 9 | -4 | -21 | -5
CC(=O)c1ccc(NC(=S)NCc2ccc(Cl)cc2Cl)cc1 | 18 | -18 | 29* | 8 | -25 | 18
C[N+](C)(C)C/C=C1/COCO1 | 42* | -3 | 92* | 100* | -16 | 9
O=S1(=O)CC(N2CCCCC2)CN1C1CCCCC1 (configuration not stated) | 2 | 8 | 12 | 2 | -5 | -10
COc1ccc([C@H]2C[C@@H](O)[C@H](n3cc(C4CC4)nn3)CN2C(=O)C2CCCCC2)cc1 | 1 | -1 | 3 | 0 | -1 | -7
COc1ccc(N=C(C)C2C(=O)c3ccccc3C2=O)cc1 | 0 | 6 | 1 | 0 | 0 | -9
CC1(c2ccc(OC(F)F)cc2)NC(=O)N(CC(=O)NC2CCCCC2)C1=O (configuration not stated) | 7 | 17 | 8 | 5 | -7 | -8
CCN(CC)CCNC(=O)c1ccc(NC(=O)c2ccc(S(=O)(=O)N3CCCCCC3)cc2)cc1 | 0 | -4 | 8 | -8 | -6 | -7
CCc1cccc(CC)c1N1C(=O)C2=C(SCCCS2)C1=O | 34* | -13 | 12 | 11 | -9 | 7
CCCCNC(=O)C1(C)CCN1C(=O)c1sccc1C (configuration not stated) | 0 | 6 | -2 | 0 | -2 | -2
CC(C)n1nc(C(=O)NNC(=O)c2ccncc2)c2ccccc2c1=O | -2 | 23* | 0 | 4 | 1 | -8
COc1cccc(CN(C)C[C@@H]2OCc3cnnn3CCCC(=O)N([C@@H](C)CO)C[C@H]2C)c1 | 1 | 3 | -5 | 0 | 5 | -6
COc1ccc2c(c1)c1c3n2CCN(C)C3=NCC1 | 1 | 15* | -2 | 1 | 7 | -6
COc1ccc(C(C(=O)NCc2ccccc2)n2c(=O)c(-c3cc4ccccc4[nH]3)nc3ccccc32)cc1 (configuration not stated) | 2 | 4 | 7 | 0 | 2 | 14
CN(C)c1ccc(C2N3CC4(C)CN2CC(C)(C3)C4O)cc1 (configuration not stated) | 1 | 11 | -10 | -1 | 1 | -29
SMILES | CHRM4 agonist | CHRM4 PAM | CHRM5 antagonist | M5 ag | CHRM5 PAM | M4 antag
COc1ccc(NC(=O)c2cc(=O)c3ccccc3o2)cc1Cl | 6 | 23* | 21 | 0 | 12 | 18
O=C(Nc1cccc([N+](=O)[O-])c1)NN1CCCCCC1 | 14 | -4 | 30* | 6 | -20 | 11
Cc1ccc(CN2CCN(CCCn3cnc4c(OCc5ccccc5)ncnc43)CC2)cc1 | 9 | -16 | 15 | -1 | -12 | 33*
CCN(CC(=O)Nc1ccccc1C(F)(F)F)C(=O)CSCC(=O)Nc1cc(C)on1 | 0 | 23* | -7 | -2 | 7 | -8
CCOC(=O)[C@]12CCCC=C1N(CCC1=CCCCC1)C(=O)[C@H](CC(=O)N1CCN(C(=O)C3CC3)CC1)C2 | 3 | 11 | -5 | -1 | 6 | -15
CCN(CC)CC#CC(OC)(c1ccccc1)c1ccccc1 | -2 | -27 | 96* | -12 | -16 | 57*
CC1(C(=O)NS(=O)(=O)Cc2ccccc2C(F)(F)F)CCN1C(=O)c1ccco1 (configuration not stated) | 0 | 5 | 2 | -1 | -2 | 0
CC(C)C(=O)Nc1ccc(-c2nc3ncccc3o2)cc1 | 1 | -7 | 30* | -3 | -3 | 12
CCSc1nnc(NC(=O)NC(C)(C(F)(F)F)C(F)(F)F)s1 | 10 | -6 | 14 | 2 | -11 | 5
COc1cccc(CN(C)C(=O)COc2cccc3c2OC(C)(C)C3)c1OC | 5 | 22* | -4 | 2 | -4 | -8
COC1=C(OC)c2ccccc2C(C(=O)O)N/C1=C(/C)Nc1ccncc1 (configuration not stated) | 1 | -4 | 0 | -2 | 0 | 29*
CCCCNC(=O)C1(C)CCC(=O)N1c1cc(C(C)(C)C)nn1C (configuration not stated) | 1 | 6 | 2 | 2 | -5 | -11
CN(CC(=O)NCCc1ccc(S(N)(=O)=O)cc1)CC(=O)Nc1ccc(Cl)c(C(F)(F)F)c1 | -1 | 23* | 1 | -2 | 9 | -11
Cc1cc(-n2cccn2)ccc1CN1CCN(C2CCCC2)C(CCO)C1 (configuration not stated) | 2 | -21 | 54* | -16 | -34 | 99*
COC(=O)c1ccccc1NC(=O)c1onc(C)c1Cl | -1 | 2 | 2 | -2 | 4 | 1
Cc1ccc(Nc2nc(-c3sc(N)nc3C)cs2)cc1 | -1 | -8 | -15 | 7 | 20* | 3
